In ChEMBL document CHEMBL5576142, “Exploring 2-Sulfonylpyrimidine Warheads as Acrylamide Surrogates for Targeted Covalent Inhibition: A BTK Story” (J Med Chem, 2024):
Activity calls are given as the source filed them. No cut-off for these calls is given here.

Legend:
[1] = test system: Epidermal growth factor receptor (Homo sapiens), P00533 [G719S]; test: Inhibition of EGFR G719S mutant (unknown origin) expressed in expressed in Escherichia coli BL21 at 1 uM incubated for 1 hr by Eurofins-KinomeScan assay relative to control
Chain of Epidermal growth factor receptor (Homo sapiens), P00533 [G719S] (P00533 whole entry G719S): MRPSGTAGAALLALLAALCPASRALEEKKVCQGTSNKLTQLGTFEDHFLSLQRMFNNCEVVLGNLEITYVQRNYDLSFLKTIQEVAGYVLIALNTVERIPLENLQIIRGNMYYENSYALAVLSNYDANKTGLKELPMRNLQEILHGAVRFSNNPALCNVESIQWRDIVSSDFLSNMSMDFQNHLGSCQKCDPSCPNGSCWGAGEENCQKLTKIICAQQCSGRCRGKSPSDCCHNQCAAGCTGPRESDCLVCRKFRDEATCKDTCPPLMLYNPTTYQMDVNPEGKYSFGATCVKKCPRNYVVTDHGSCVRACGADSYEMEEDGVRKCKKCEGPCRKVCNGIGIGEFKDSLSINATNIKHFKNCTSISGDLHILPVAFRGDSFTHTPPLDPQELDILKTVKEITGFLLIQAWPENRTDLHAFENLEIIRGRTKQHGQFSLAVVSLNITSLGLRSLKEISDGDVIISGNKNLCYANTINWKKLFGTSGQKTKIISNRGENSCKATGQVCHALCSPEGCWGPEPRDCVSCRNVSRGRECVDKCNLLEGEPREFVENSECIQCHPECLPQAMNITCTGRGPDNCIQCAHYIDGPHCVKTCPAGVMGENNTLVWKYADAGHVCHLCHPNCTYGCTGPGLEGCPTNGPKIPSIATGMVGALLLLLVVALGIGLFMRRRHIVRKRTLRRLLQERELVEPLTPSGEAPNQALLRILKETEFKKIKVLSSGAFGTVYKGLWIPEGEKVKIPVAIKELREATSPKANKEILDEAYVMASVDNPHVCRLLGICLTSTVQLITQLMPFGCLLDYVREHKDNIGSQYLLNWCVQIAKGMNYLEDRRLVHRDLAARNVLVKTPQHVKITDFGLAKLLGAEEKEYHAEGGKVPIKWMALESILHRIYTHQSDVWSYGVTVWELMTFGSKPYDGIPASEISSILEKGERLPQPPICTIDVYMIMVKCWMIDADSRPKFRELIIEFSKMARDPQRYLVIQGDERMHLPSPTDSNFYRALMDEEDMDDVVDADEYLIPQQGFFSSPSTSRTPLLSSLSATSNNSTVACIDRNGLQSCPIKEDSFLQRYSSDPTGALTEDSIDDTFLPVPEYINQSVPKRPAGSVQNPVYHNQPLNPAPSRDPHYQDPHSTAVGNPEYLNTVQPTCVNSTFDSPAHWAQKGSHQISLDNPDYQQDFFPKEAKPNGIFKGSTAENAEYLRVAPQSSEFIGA

[2] = target: T1, Tyrosine-protein kinase BTK (Homo sapiens, UniProt Q06187); test: Inhibition of BTK in anti-IgM induced human OCILY7 cells assessed as increase in calcium flux at 250 nM incubated for […] followed by anti-IgM and Pluronic F127 stimulation measured after […] by Fluo-3 AM based flow cytometry; type: cell-based; details: time 5.0 hrs
T1 sequence (Q06187 whole entry): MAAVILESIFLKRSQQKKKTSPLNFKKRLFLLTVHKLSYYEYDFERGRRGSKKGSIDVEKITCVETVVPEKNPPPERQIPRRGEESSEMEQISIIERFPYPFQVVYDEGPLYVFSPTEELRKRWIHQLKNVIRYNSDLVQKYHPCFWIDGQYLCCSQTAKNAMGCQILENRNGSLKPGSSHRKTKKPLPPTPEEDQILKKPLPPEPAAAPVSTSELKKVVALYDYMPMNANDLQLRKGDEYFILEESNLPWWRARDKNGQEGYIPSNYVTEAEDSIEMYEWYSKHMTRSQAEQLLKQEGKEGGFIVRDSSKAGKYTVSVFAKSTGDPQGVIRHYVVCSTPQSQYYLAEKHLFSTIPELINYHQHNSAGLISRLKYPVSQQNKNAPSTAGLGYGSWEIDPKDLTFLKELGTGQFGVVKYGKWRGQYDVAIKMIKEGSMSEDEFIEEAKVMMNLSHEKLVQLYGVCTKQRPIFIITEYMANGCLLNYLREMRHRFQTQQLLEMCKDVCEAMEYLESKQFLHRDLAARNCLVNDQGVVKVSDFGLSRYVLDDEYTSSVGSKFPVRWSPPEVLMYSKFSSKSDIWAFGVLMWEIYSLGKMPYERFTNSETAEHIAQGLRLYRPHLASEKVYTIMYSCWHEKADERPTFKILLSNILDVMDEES

[3] = test system: Epidermal growth factor receptor (Homo sapiens), P00533 [T790M]; test: Inhibition of EGFR T790M mutant (unknown origin) expressed in expressed in Escherichia coli BL21 at 1 uM incubated for 1 hr by Eurofins-KinomeScan assay relative to control
Chain of Epidermal growth factor receptor (Homo sapiens), P00533 [T790M] (P00533 whole entry T790M): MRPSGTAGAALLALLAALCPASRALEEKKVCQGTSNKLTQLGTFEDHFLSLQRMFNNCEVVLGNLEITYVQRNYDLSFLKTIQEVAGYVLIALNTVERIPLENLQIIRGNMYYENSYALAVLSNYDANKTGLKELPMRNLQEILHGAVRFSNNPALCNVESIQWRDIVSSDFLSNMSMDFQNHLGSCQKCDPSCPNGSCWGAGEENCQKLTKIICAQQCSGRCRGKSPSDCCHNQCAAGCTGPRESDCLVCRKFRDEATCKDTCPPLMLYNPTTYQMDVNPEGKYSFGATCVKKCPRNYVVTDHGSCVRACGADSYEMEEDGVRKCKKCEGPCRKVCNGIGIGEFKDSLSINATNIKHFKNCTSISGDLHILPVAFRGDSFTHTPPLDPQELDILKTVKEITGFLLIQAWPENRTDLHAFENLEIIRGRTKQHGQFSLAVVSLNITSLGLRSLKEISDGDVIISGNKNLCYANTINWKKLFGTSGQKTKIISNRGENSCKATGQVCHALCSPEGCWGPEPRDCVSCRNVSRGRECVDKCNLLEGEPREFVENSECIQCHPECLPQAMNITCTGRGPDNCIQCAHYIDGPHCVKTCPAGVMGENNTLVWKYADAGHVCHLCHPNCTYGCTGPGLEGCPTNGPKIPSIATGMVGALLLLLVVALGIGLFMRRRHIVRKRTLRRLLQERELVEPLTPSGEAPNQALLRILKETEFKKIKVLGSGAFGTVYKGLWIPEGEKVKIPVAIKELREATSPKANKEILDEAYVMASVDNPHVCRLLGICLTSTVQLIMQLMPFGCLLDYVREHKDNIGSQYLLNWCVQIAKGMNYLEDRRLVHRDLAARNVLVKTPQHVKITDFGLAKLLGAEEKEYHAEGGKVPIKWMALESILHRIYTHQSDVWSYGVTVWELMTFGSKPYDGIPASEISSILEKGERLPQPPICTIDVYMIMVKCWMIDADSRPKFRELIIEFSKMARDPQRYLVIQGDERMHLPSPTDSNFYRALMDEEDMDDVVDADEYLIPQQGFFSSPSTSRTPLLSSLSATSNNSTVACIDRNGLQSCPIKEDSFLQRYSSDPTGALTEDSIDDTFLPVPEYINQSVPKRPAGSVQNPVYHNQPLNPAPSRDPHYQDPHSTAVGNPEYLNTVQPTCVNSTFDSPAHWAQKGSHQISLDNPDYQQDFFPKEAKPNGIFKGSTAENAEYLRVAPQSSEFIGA

[4] = target: T1, Tyrosine-protein kinase BTK
[5] = test system: Epidermal growth factor receptor (Homo sapiens), P00533 [L861Q]; test: Inhibition of EGFR L861Q mutant (unknown origin) expressed in expressed in Escherichia coli BL21 at 1 uM incubated for 1 hr by Eurofins-KinomeScan assay relative to control
Chain of Epidermal growth factor receptor (Homo sapiens), P00533 [L861Q] (P00533 whole entry L861Q): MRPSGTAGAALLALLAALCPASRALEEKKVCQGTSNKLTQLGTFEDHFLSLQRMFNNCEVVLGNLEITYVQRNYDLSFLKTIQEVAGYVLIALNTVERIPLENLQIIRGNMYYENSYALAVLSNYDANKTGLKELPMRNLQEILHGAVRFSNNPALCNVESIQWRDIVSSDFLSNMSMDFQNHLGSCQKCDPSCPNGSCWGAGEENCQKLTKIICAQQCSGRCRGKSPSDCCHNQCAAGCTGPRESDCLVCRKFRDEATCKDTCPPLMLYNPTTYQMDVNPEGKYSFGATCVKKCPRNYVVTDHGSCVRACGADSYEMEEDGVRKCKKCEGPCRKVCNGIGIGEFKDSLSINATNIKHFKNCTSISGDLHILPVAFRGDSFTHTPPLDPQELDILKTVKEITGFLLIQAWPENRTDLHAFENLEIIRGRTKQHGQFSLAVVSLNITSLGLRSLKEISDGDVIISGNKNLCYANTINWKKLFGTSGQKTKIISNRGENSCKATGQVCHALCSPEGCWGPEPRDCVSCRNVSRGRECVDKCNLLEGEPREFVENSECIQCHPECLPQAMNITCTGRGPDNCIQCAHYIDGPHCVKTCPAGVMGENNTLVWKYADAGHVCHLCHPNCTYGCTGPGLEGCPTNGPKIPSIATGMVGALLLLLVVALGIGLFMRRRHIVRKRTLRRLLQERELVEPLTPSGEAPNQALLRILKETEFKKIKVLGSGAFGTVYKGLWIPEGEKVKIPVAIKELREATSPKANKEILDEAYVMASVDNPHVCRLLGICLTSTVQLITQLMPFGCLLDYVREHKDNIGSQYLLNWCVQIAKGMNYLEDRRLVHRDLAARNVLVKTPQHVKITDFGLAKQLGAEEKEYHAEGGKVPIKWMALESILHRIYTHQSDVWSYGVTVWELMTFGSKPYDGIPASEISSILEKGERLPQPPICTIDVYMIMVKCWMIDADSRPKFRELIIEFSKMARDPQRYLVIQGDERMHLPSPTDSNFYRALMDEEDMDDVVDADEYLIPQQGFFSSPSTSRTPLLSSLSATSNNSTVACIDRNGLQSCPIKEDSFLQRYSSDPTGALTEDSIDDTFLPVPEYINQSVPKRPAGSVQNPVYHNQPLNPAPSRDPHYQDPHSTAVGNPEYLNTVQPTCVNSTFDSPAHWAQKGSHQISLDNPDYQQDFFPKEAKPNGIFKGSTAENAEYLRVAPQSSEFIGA

[6] = target: T1, Tyrosine-protein kinase BTK; details: OCILY7, dose 500.0 nM, time 1.0 hrs
[7] = target: T1, Tyrosine-protein kinase BTK; details: OCILY7, dose 500.0 nM, time 1.0 hrs; remark: listed apart in the source
[8] = target: T1, Tyrosine-protein kinase BTK; details: OCILY7, dose 500.0 nM, time 1.0 hrs; remark: listed apart in the source
[9] = target: T1, Tyrosine-protein kinase BTK; details: OCILY7, dose 500.0 nM, time 1.0 hrs; remark: listed apart in the source
[10] = test system: Epidermal growth factor receptor (Homo sapiens), P00533 [G719C]; test: Inhibition of EGFR G719C mutant (unknown origin) expressed in expressed in Escherichia coli BL21 at 1 uM incubated for 1 hr by Eurofins-KinomeScan assay relative to control
[11] = target: T1, Tyrosine-protein kinase BTK; details: OCILY7, dose 500.0 nM, time 1.0 hrs; remark: listed apart in the source
[12] = target: T1, Tyrosine-protein kinase BTK; test: Covalent inhibition of full-length BTK (unknown origin) expressed in Escherichia coli BL21 (DE3) at 100 nM incubated for 1 hr in presence of ATP by ADP-Glo kinase assay relative to control
[13] = Stability in human plasma assessed as parent compound remaining incubated for 3 hrs by UPLC-MS analysis; type: ADME, cell-free; details: read-out: Stability
TMD8 [14] = test: Downregulation of CD83 gene expression in human TMD8 cells at 1 uM incubated for 8 hrs by RNA-sequencing analysis; type: functional, cell-based
In short: (§1)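 TMD8 cells (RPMI-1640, 10% FBS, penicillin/streptomycin, 2 mM glutamine) exposed to compound or DMSO vehicle for 8 h; total RNA extracted for RNA-seq. Differential expression versus DMSO scored at FDR < 0.01 with log2 fold change beyond ±0.5.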

TMD8 [15] = test: Downregulation of NR4A1 gene expression in human TMD8 cells at 1 uM incubated for 8 hrs by RNA-sequencing analysis; type: functional, cell-based; in short: as §1
TMD8 [16] = test: Downregulation of NFKBID gene expression in human TMD8 cells at 1 uM incubated for 8 hrs by RNA-sequencing analysis; type: functional, cell-based; in short: as §1
TMD8 [17] = test: Downregulation of LTA gene expression in human TMD8 cells at 1 uM incubated for 8 hrs by RNA-sequencing analysis; type: functional, cell-based; in short: as §1
TMD8 [18] = test: Downregulation of IL-10 gene expression in human TMD8 cells at 1 uM incubated for 8 hrs by RNA-sequencing analysis; type: functional, cell-based; in short: as §1
TMD8 [19] = test: Downregulation of EGR2 gene expression in human TMD8 cells at 1 uM incubated for 8 hrs by RNA-sequencing analysis; type: functional, cell-based; in short: as §1
TMD8 [20] = test: Induction of apoptosis in human TMD8 cells assessed as necrotic cells at 1000 nM incubated for 72 hrs by Annexin-V/PI staining based flow cytometry (reference value: 3 %); type: functional
TMD8 [21] = test: Induction of necroptosis in human TMD8 cells assessed as upregulation of TLR4 gene expression at 1 uM incubated for 8 hrs by RNA-sequencing analysis; type: functional, cell-based
In short: (§2)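 TMD8 cells (RPMI-1640, 10% FBS, glutamine) exposed to compound at 1 μM or DMSO for 8 h. Total RNA extracted and analysed by RNA-seq. Differential expression called against DMSO at FDR < 0.01 with |log2FC| > 0.5.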

TMD8 [22] = test: Induction of apoptosis in human TMD8 cells assessed as early apoptotic cells at 10 nM incubated for 72 hrs by Annexin-V/PI staining based flow cytometry (reference value: 4.8 %); type: functional
TMD8 [23] = test: Downregulation of CYP1A1 gene expression in human TMD8 cells at 1 uM incubated for 8 hrs by RNA-sequencing analysis; type: functional, cell-based; in short: as §2
TMD8 [24] = test: Induction of apoptosis in human TMD8 cells assessed as necrotic cells at 10 nM incubated for 72 hrs by Annexin-V/PI staining based flow cytometry (reference value: 3 %); type: functional
TMD8 [25] = test: Induction of necroptosis in human TMD8 cells assessed as upregulation of TNFSF10 gene expression at 1 uM incubated for 8 hrs by RNA-sequencing analysis; type: functional, cell-based; in short: as §2
TMD8 [26] = test: Induction of apoptosis in human TMD8 cells assessed as early apoptotic cells at 1000 nM incubated for 72 hrs by Annexin-V/PI staining based flow cytometry (reference value: 4.8 %); type: functional
TMD8 [27] = test: Induction of pyroptosis in human TMD8 cells assessed as upregulation of TLR8 gene expression at 1 uM incubated for 8 hrs by RNA-sequencing analysis; type: functional, cell-based; in short: as §2
TMD8 [28] = test: Induction of necroptosis in human TMD8 cells assessed as upregulation of RIPK1 gene expression at 1 uM incubated for 8 hrs by RNA-sequencing analysis; type: functional, cell-based; in short: as §2
TMD8 [29] = test: Induction of pyroptosis in human TMD8 cells assessed as upregulation of NLRP7 gene expression at 1 uM incubated for 8 hrs by RNA-sequencing analysis; type: functional, cell-based; in short: as §2
TMD8 [30] = test: Induction of necroptosis in human TMD8 cells assessed as upregulation of TRPM7 gene expression at 1 uM incubated for 8 hrs by RNA-sequencing analysis; type: functional, cell-based; in short: as §2
TMD8 [31] = test: Induction of apoptosis in human TMD8 cells assessed as late apoptotic cells at 10 nM incubated for 72 hrs by Annexin-V/PI staining based flow cytometry (reference value: 25.4 %); type: functional
TMD8 [32] = test: Induction of apoptosis in human TMD8 cells assessed as necrotic cells at 100 nM incubated for 72 hrs by Annexin-V/PI staining based flow cytometry (reference value: 3 %); type: functional
TMD8 [33] = test: Induction of apoptosis in human TMD8 cells assessed as late apoptotic cells at 100 nM incubated for 72 hrs by Annexin-V/PI staining based flow cytometry (reference value: 25.4 %); type: functional
[34] = target: T1, Tyrosine-protein kinase BTK; test: Inhibition of NanoLuc fused BTK (unknown origin) transiently transfected in HEK293 cells incubated for 1 hr by NanoBRET assay; type: cell-based
TMD8 [35] = test: Induction of apoptosis in human TMD8 cells assessed as viable cells at 1000 nM incubated for 72 hrs by Annexin-V/PI staining based flow cytometry (reference value: 66 %); type: functional; details: read-out: Activity
[36] = GSH reactivity in PBS buffer at pH 7.4 assessed as pseudo-first order rate constant incubated upto 6 hrs at 20 degreeC by LC-MS analysis; type: physicochemical; details: pH 7.4, 6 h
In short: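 Compound at 100 μM with 1 mM GSH (10 equiv) in PBS pH 7.4, containing 100 μM 4-hydroxybenzoic acid as internal standard and 5% v/v DMSO, held at 20 °C. LC-MS traces taken every 10 min. Normalized integrals plotted against time to give a pseudo-first-order rate constant. Run in triplicate.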

TMD8 [37] = test: Induction of pyroptosis in human TMD8 cells assessed as upregulation of TLR4 gene expression at 1 uM incubated for 8 hrs by RNA-sequencing analysis; type: functional, cell-based; in short: as §2

Row | SMILES | inhibition [1] | inhibition [3] | inhibition [5] | inhibition [7] | inhibition [8] | inhibition [9] | inhibition [10] | inhibition [11] | inhibition [12] | further results
1 | Cc1cnc(S(C)(=O)=O)nc1N1CCC[C@H](n2nc(-c3ccc(Oc4ccccc4)cc3)c3c(N)ncnc32)C1 | Active | Active | Active | Active | inactive | inactive | Active | inactive | – | inhibition [2]: Active; Kinact [4]: 0.007 s⁻¹; inhibition [6]: inactive
2 | CS(=O)(=O)c1ncc(Cl)c(C(=O)N2CCC[C@H](n3nc(-c4ccc(Oc5ccccc5)cc4)c4c(N)ncnc43)C2)n1 | – | – | – | – | – | – | – | – | 80% | –
3 | CS(=O)(=O)c1nccc(C(=O)N2CCC[C@H](n3nc(-c4ccc(Oc5ccccc5)cc4)c4c(N)ncnc43)C2)n1 | – | – | – | – | – | – | – | – | 80% | –
4 | Nc1ncnc2c1c(-c1ccc(Oc3ccccc3)cc1)nn2[C@H]1CCCN(C(=O)c2cnc(S(=O)(=O)c3ccccc3)nc2)C1 | – | – | – | – | – | – | – | – | 40% | –
5 | CCOC(=O)c1cnc(S(C)(=O)=O)nc1N1CCC[C@H](n2nc(-c3ccc(Oc4ccccc4)cc3)c3c(N)ncnc32)C1 | Active | Active | Active | Active | inactive | inactive | Active | inactive | > 95% | remaining at 3 h [13]: 22%
6 | CS(=O)(=O)c1ncc(C(=O)N2CCC[C@H](n3nc(-c4ccc(Oc5ccccc5)cc4)c4c(N)ncnc43)C2)cn1 | – | – | – | – | – | – | – | – | 80% | –
7 | CCCCS(=O)(=O)c1ncc(C(=O)N2CCC[C@H](n3nc(-c4ccc(Oc5ccccc5)cc4)c4c(N)ncnc43)C2)cn1 | – | – | – | – | – | – | – | – | 40% | –
8 | C=CC(=O)N1CCC[C@@H](n2nc(-c3ccc(Oc4ccccc4)cc3)c3c(N)ncnc32)C1 | – | – | – | – | – | – | – | – | – | Activity (TMD8 [14]): Active; Activity (TMD8 [15]): Active; Activity (TMD8 [16]): Active; Activity (TMD8 [17]): Active; Activity (TMD8 [18]): Active; Activity (TMD8 [19]): Active
9 | CCCCS(=O)(=O)c1nccc(C(=O)N2CCC[C@H](n3nc(-c4ccc(Oc5ccccc5)cc4)c4c(N)ncnc43)C2)n1 | – | – | – | – | – | – | – | – | 40% | –
10 | COC(=O)c1cnc(S(C)(=O)=O)nc1N1CCC[C@H](n2nc(-c3ccc(Oc4ccccc4)cc3)c3c(N)ncnc32)C1 | Active | Active | Active | Active | inactive | inactive | Active | inactive | – | –
11 | CNC(=O)c1cnc(S(C)(=O)=O)nc1N1CCC[C@H](n2nc(-c3ccc(Oc4ccccc4)cc3)c3c(N)ncnc32)C1 | Active | Active | Active | Active | inactive | inactive | Active | inactive | – | Activity (TMD8 [20]): 4.5%; Activity (TMD8 [21]): Active; inhibition [2]: Active; Activity (TMD8 [22]): 3.4%; Activity (TMD8 [23]): Active; Activity (TMD8 [24]): 3.9%; Activity (TMD8 [25]): Active; Activity (TMD8 [26]): 14.5%; Activity (TMD8 [27]): Active; Activity (TMD8 [28]): Active; inhibition [6]: inactive; Activity (TMD8 [29]): Active; Activity (TMD8 [30]): Active; Activity (TMD8 [31]): 26.6%; Activity (TMD8 [32]): 4.6%; Activity (TMD8 [33]): 53%; IC50 [34]: 0.6 nM; viability at 1 µM (TMD8 [35]): 14.7%; K [36]: 47 10^-5/s; Activity (TMD8 [37]): Active
